Results on 38 compounds are retold here after ChEMBL document CHEMBL4028901, “Novel Antitubercular 6-Dialkylaminopyrimidine Carboxamides from Phenotypic Whole-Cell High Throughput Screening of a SoftFocus Library: Structure-Activity Relationship and Target Identification Studies” (J Med Chem, 2017).

Molecules are shown by their SMILES. Converted amounts (≈) assume the structure as drawn.

Data set [1] concerns Mycobacterium tuberculosis. The data set is described as follows: Antibacterial activity against Mycobacterium tuberculosis H37RvMA grown in 7H9/ADC medium measured 7 to 14 days post inoculation by broth microdilution method. In kind it is functional. (In broth dilution the organism is exposed to a series of concentrations in liquid medium.)
The subject of data set [2] is Mycobacterium tuberculosis. The data set is described as follows: Antibacterial activity against Mycobacterium tuberculosis H37RvMA grown in GAST/Fe medium measured 7 to 14 days post inoculation by broth microdilution method. In kind it is functional. An outline of the steps: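 H37RvMa grown to OD600 0.6–0.7, diluted 1:100 in GAST/Fe. Compounds two-fold serially diluted from a top concentration of 640 μM, in duplicate. Incubated at 37 °C with humidification.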

The next data set deals with Vero. The data set is described as follows: Cytotoxicity against African green monkey Vero cells assessed as reduction in cell viability by MTT assay. In kind it is cell-based. The following applies: Chlorocebus sabaeus. Summed up:
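MTT assay in Vero cells, samples in triplicate on one occasion. Stocks at 20 mg/mL in DMSO, diluted in complete medium as 10-fold serial dilutions over 6 concentrations. Emetine used as reference. IC50 derived by non-linear dose-response curve fitting.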
(Tetrazolium assays rely on reduction of a dye to a coloured formazan, in cell work by metabolically active cells.)

The nature of data set [3]: Kinetic solubility of the compound in pH 7.4 solution at 10 to 220 uM after 2 hrs by shake flask method. The following applies: for Kinetic_solubility: buffer, pH 7.4, 2 h, 220 µM; for solubility kinetic at 2 h: pH 7.4 solution, pH 7.4, read-out: Kinetic_solubility. In kind it is physicochemical.

For `COc1ccc(NC(=O)c2cc(N(C)Cc3ccc(F)cc3)ncn2)cc1`, the MIC99 (in general, an inhibitory concentration at the 99% level, which refers to growth in some studies and to a panel of isolates in others) in data set [1] stood at 5 µM (≈ 1.83 µg/mL); in data set [2], 2.5 µM (≈ 0.916 µg/mL). The IC50 (usually the concentration that inhibits the measured activity by half) in the data set with Vero was determined as 60.5 µM. The same compound returned a Kinetic_solubility in data set [3] of 62 µM.

For the compound `CN(Cc1ccc(Cl)cc1)c1cc(C(=O)Nc2ccccc2)ncn1`, the MIC99 in data set [1] worked out at 5 µM (≈ 1.76 µg/mL); in data set [2], 2.3 µM (≈ 0.811 µg/mL). In addition, the concentration for half-maximal inhibition (IC50) in the data set with Vero turned out to be 207 µM. Also, the Kinetic_solubility in data set [3] is under 5 µM.

As to `O=C(Nc1ccccc1)c1cc(N2CCc3ccccc3C2)ncn1`, the MIC99 in data set [1] and in data set [2] was over 160 µM in each case. This compound also showed a Kinetic_solubility in data set [3] of under 5 µM.

Regarding `Cc1nc(C(=O)Nc2ccccc2)cc(N(C)Cc2ccc(Cl)cc2)n1`, the MIC99 in data set [1] and in data set [2] was over 160 µM in each case.

In the case of `CN1CCN(c2ccc(NC(=O)c3cc(N(C)Cc4ccc(F)cc4)ncn3)cn2)CC1`, the MIC99 in data set [1] is over 50 µM; in data set [2] it was 19 µM (≈ 8.27 µg/mL). Moreover, in the data set with Vero, the IC50 was 126 µM. In data set [3], this compound displayed a Kinetic_solubility of 150 µM.

Consider `COc1ccc(NC(=O)c2cc(N(C)Cc3ccc(Cl)cc3)nc(NC3CC3)n2)cc1`, for which the MIC99 in data set [1] was over 50 µM; in data set [2], over 160 µM. In data set [3], this compound came in with a Kinetic_solubility of 5 µM.

In the case of `CN(Cc1ccc(F)cc1)c1cc(C(=O)Nc2ccon2)ncn1`, the MIC99 is over 50 µM in data set [1] and 160 µM (≈ 52.4 µg/mL) in data set [2].

Consider `COCCOc1ccc(NC(=O)c2cc(N(C)Cc3ccc(F)cc3)ncn2)cc1`, for which the MIC99 in data set [1] came to 2.3 µM (≈ 0.944 µg/mL); in data set [2], 1.56 µM (≈ 0.64 µg/mL). Also, the IC50 with Vero was found to be 244 µM. In data set [3], the Kinetic_solubility was under 5 µM.

Turning to `CN(CC1CCCCC1)c1cc(C(=O)Nc2ccccc2)ncn1`, the MIC99 was over 50 µM in data set [1] and 40 µM (≈ 13 µg/mL) in data set [2]. Also, in the data set with Vero, the IC50 was 178 µM.

Take `CN(Cc1ccc(F)cc1)c1nc(C(=O)Nc2ccccc2)cs1`: the MIC99 in data set [1] and in data set [2] was over 50 µM throughout. The IC50 with Vero turned out to be 279 µM. The solubility kinetic at 2 h in data set [3] was under 5 µM.

Consider `COc1ccc(NC(=O)c2ccnc(N(C)Cc3ccc(F)cc3)n2)cc1`, for which the MIC99 in data set [1] and in data set [2] was over 50 µM each time. The IC50 in the data set with Vero turned out to be 273 µM. The solubility kinetic at 2 h in data set [3] is under 5 µM.

With `CN1CCN(c2cccc(NC(=O)c3cc(N(C)Cc4ccc(F)cc4)ncn3)c2)CC1`, the MIC99 in data set [1] and in data set [2] was 37 µM (≈ 16.1 µg/mL) throughout. For the same compound, in the data set on Vero, the IC50 worked out at 118 µM. In data set [3], this compound displayed a Kinetic_solubility of 74 µM.

Compound `CN(Cc1ccccc1)c1cc(C(=O)N(C)c2ccccc2)ncn1` yielded an MIC99 in data set [1] of over 160 µM.

Consider `CN(Cc1ccccc1Cl)c1cc(C(=O)Nc2ccccc2)ncn1`, for which the MIC99 in data set [1] is over 160 µM. The compound further registered a Kinetic_solubility in data set [3] of under 5 µM.

As for `CN(Cc1cccc(Cl)c1)c1cc(C(=O)Nc2ccccc2)ncn1`, the MIC99 is 20 µM (≈ 7.06 µg/mL) in data set [1] and 10 µM (≈ 3.53 µg/mL) in data set [2]. This compound also had a Kinetic_solubility in data set [3] of under 5 µM.

`O=C(Nc1ccccc1)c1cc(NCc2ccccc2)ncn1` showed an MIC99 in data set [1] of over 160 µM. Moreover, the Kinetic_solubility in data set [3] was under 5 µM.

The compound `CN(Cc1ccc(F)cc1)c1ccnc(C(=O)Nc2ccccc2)c1` registered an MIC99 in data set [2] of 10 µM (≈ 3.35 µg/mL). For the same compound, the IC50 in the data set with Vero was 298 µM. Moreover, the solubility kinetic at 2 h in data set [3] is under 5 µM.

Take `CN(Cc1ccccc1)c1cc(C(=O)Nc2ccccc2)ncn1`: the MIC99 is 20 µM (≈ 6.37 µg/mL) in data set [1] and 10 µM (≈ 3.18 µg/mL) in data set [2]. The IC50 in the data set with Vero amounted to 314 µM. The compound further registered a Kinetic_solubility in data set [3] of under 5 µM.

As to `CC(=O)N1CCN(c2ccc(NC(=O)c3cc(N(C)Cc4ccc(C(F)(F)F)nc4)ncn3)cc2)CC1`, the MIC99 came out at 4.7 µM (≈ 2.41 µg/mL) in data set [1] and 2.3 µM (≈ 1.18 µg/mL) in data set [2]. Moreover, the IC50 in the data set on Vero was over 50 µM. Besides, the solubility kinetic at 2 h in data set [3] was under 5 µM.

For the compound `CN(Cc1ccc(F)cc1)c1cc(C(=O)Nc2ccc(N3CCOCC3)cc2)ncn1`, the results for the MIC99 in data set [1] and in data set [2] were 0.78 µM (≈ 0.329 µg/mL) and 0.6 µM (≈ 0.253 µg/mL), respectively. In addition, the half-inhibitory concentration (IC50) in the data set on Vero was found to be 237 µM. The compound further gave a Kinetic_solubility in data set [3] of under 5 µM.

Consider `CC(C)NC(=O)c1cc(N(C)Cc2ccc(C(F)(F)F)cc2)ncn1`, for which the MIC99 was over 50 µM in data set [1] and over 160 µM in data set [2]. Moreover, in the data set with Vero, the half-maximal inhibitory concentration (IC50) was 217 µM. The compound also yielded a Kinetic_solubility in data set [3] of 13 µM.

`CN(c1ccccc1)c1cc(C(=O)Nc2ccccc2)ncn1` yielded an MIC99 in data set [1] of over 160 µM. In data set [3], this compound gave a Kinetic_solubility of under 5 µM.

As to `Cc1csc(NC(=O)c2cc(N(C)Cc3ccc(F)cc3)ncn2)n1`, the results for the MIC99 in data set [1] and in data set [2] were 37 µM (≈ 13.2 µg/mL) and 5 µM (≈ 1.79 µg/mL), respectively. For the same compound, the Kinetic_solubility in data set [3] is under 5 µM.

As for `CN(Cc1ccc(Cl)cc1)c1cc(C(=O)Nc2ccncc2)ncn1`, the MIC99 in data set [2] is 10 µM (≈ 3.54 µg/mL). In addition, the IC50 in the data set with Vero is 282 µM. In data set [3], this compound registered a Kinetic_solubility of under 5 µM.

Regarding `Cc1c(C(=O)Nc2ccc(F)cc2)ncnc1N(C)Cc1ccc(F)cc1`, the MIC99 is over 50 µM in data set [1] and 37 µM (≈ 13.6 µg/mL) in data set [2]. Besides, the 50% inhibitory concentration (IC50) in the data set with Vero is 271 µM. For the same compound, the solubility kinetic at 2 h in data set [3] was under 5 µM.

Turning to `O=C(Nc1ccccc1)c1cc(OCc2ccccc2)ncn1`, the MIC99 in data set [1] was over 160 µM.

`CN(Cc1ccc(F)cc1)c1cc(C(=O)Nc2ccccc2)cnn1`: the MIC99 in data set [1] and in data set [2] was over 50 µM throughout. The IC50 in the data set with Vero came out at 279 µM. Also, the Kinetic_solubility in data set [3] was found to be 40 µM.

For the compound `COc1ccc(NC(=O)c2cc(N(C)Cc3ccc(Cl)cc3)nc(N)n2)cc1`, the values for the MIC99 in data set [1] and in data set [2] were over 50 µM and over 160 µM, respectively. In addition, the solubility kinetic at 2 h in data set [3] is under 5 µM.

As to `CN(Cc1ccc(F)cc1)c1cc(C(=O)Nc2ccn(C)n2)ncn1`, the MIC99 in data set [1] was over 50 µM; in data set [2] it was 40 µM (≈ 13.6 µg/mL). Further, the Kinetic_solubility in data set [3] is 90 µM.

Turning to `CN(C)CCOc1ccc(NC(=O)c2cc(N(C)Cc3ccc(F)cc3)ncn2)cc1`, the MIC99 in data set [1] is 25 µM (≈ 10.6 µg/mL); in data set [2], 12.5 µM (≈ 5.29 µg/mL). Further, the Kinetic_solubility in data set [3] was found to be 155 µM.

Take `CN(Cc1ccccn1)c1cc(C(=O)Nc2ccccc2)ncn1`: the MIC99 in data set [1] is over 160 µM.

For `CCN(Cc1ccc(Cl)cc1)c1cc(C(=O)Nc2ccccc2)ncn1`, the MIC99 was over 50 µM in data set [1] and 40 µM (≈ 14.7 µg/mL) in data set [2]. The IC50 in the data set on Vero came out at 272 µM. In data set [3], this compound gave a Kinetic_solubility of 5 µM.

For `O=C(Nc1ccccc1)c1ccc(=O)n(Cc2ccc(F)cc2)c1`, the MIC99 in data set [1] and in data set [2] was over 50 µM in each case. In addition, the IC50 in the data set on Vero worked out at 310 µM. Further, the Kinetic_solubility in data set [3] came out at 170 µM.

`CN(CCc1ccccc1)c1cc(C(=O)Nc2ccccc2)ncn1` returned an MIC99 in data set [1] of 80 µM (≈ 26.6 µg/mL). The compound further yielded a Kinetic_solubility in data set [3] of under 5 µM.

Take `CN(Cc1ccc(F)cc1)c1cncc(C(=O)Nc2ccc(F)cc2)n1`: the MIC99 in data set [1] and in data set [2] was over 50 µM in each case. Also, the IC50 in the data set with Vero was 282 µM. Also, the solubility kinetic at 2 h in data set [3] is under 5 µM.

Turning to `CN1CCN(c2ccc(NC(=O)c3cc(N(C)Cc4ccc(C(F)(F)F)nc4)ncn3)cc2)CC1`, the MIC99 in data set [1] and in data set [2] was 12.5 µM (≈ 6.07 µg/mL) in each case. Also, the IC50 in the data set on Vero worked out at 45.2 µM. This compound also gave a Kinetic_solubility in data set [3] of 165 µM.

Take `CN(Cc1ccc(F)cc1)c1cc(NC(=O)c2ccccc2)ncn1`: the MIC99 in data set [2] is over 160 µM. The compound further showed a Kinetic_solubility in data set [3] of 5 µM.

With `CN(Cc1ccc(C#N)cc1)c1cc(C(=O)Nc2ccccc2)ncn1`, the MIC99 in data set [1] was over 50 µM; in data set [2] it was 20 µM (≈ 6.87 µg/mL). Also, the solubility kinetic at 2 h in data set [3] is under 5 µM.
